From the RNAGym collection of RNA variant scans (doi:10.1126/science.aae0568)
Fewer inactive variants are shown than the library holds.

B1: tRNA (parent)
chain: GUUCCGUUGGCGUAAUGGUAACGCGUCUCCCUCCUAAGGAGAAGACUGCGGGUUCGAGUCCCGUACGGAACG

Variants of: B1
Assay: yeast fitness relative to wild type (ratio to wild type); higher = fitter; tRNA-Arg(CCU), competitive growth, 37 C, YPD
Method in brief: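 Genotype frequency changes were the basis for Darwinian fitness relative to wild type. The frequencies came from 100-nucleotide paired-end sequencing of gene amplicons from the start population and each end population of pooled yeast strains with tRNA-Arg(CCU) gene variants at the native locus. Competition ran in YPD at 37°C for 24 hours in six replicates, genotypes needed ≥ 100 starting reads, and estimates < 0.5 were set to 0.5.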

Variant	yeast fitness
U8G G17A A20C C22G C29G C34G C60U C62U A69G	≤ 0.5
U8G A45C C49U	≤ 0.5
U8G G38A A69U	0.507
U8G G10A C62G	≤ 0.5
U8G G9C C33A G68A	≤ 0.5
U8G A14G A43C	≤ 0.5
U8G C30G C31U G39A	0.507
U8G C22U G23A C24G A43U	≤ 0.5
U8G U19A U54A A57U C66U	0.576
U8G C24G G63C	≤ 0.5
U8G C22G G25A G68A	≤ 0.5
U8G G10C C11U A37G U59C	≤ 0.5
U8G C29G C66A	≤ 0.5
U8G G17A C31A	≤ 0.5
U8G G12A G44A	0.566
U8C U35A	0.6
U8C U35G	0.693
U8G A20U G44C A57G	≤ 0.5
U8C U59A A70G	0.556
U8G A21C C46U	0.554
U8G C31U A37G U54A C55A	≤ 0.5
U8G C66U	0.668
U8G U19A U54A A57U G68C	≤ 0.5
U8G G17A C24G C66U	≤ 0.5

Variant	yeast fitness
U8G C11G U32A A57U C60A G68C	≤ 0.5
U8G U13A	0.56
U8G G38A	0.57
U8G C27U C31U C33A G67C	≤ 0.5
U8G C33A A37U G38C A70C	≤ 0.5
U8G A21G	0.582
U8C U64A A65U	0.553
U8G C33A A37U G38C	0.529
U8G C31U C66U	≤ 0.5
U8G A15U	≤ 0.5
U8G A20C C49G G50A G56C	≤ 0.5
U8G A14G C33U	≤ 0.5
U8G A21U C29U G68C	≤ 0.5
U8G C27U C30A A43C C60U	≤ 0.5
U8G A42U A69C	0.509
U8G A14U G18A G50A A57U A70G	≤ 0.5
U8G U13A C34G	≤ 0.5
U8G G52A	0.512
U8G G18C A37G A40G C55G C66A	≤ 0.5
U8G C27U C62G	≤ 0.5
U8G C46U C55A C66U	0.524
U8G A15C G18C C49U U64A A69U	≤ 0.5
U8G C11U U64A A70C	0.619
U8G G12C G39A	≤ 0.5

Variant	yeast fitness
U8G U26A G52A U54A C60A	≤ 0.5
U8G U16G C62G	0.616
U8G G51C C60A	≤ 0.5
U8G G9C A37U G50C	≤ 0.5
U8G U16A C34A A36C U64C C66A	≤ 0.5
U8G A14G C46U C55A C66U	≤ 0.5
U8G C24G C33U	≤ 0.5
U8G C33U A57C U64C A70G	0.511
U8C U47C	0.913
U8G G18C C49U G58A G67A	≤ 0.5
U8G G51A A65C C66U	≤ 0.5
U8G U26A G68C	≤ 0.5
U8G G12A G38A A69U	≤ 0.5
U8G A14G G18A U47A C62G	≤ 0.5
U8G G12A A21C U26C C60U	≤ 0.5
U8G G23C A37G A70G	0.631
U8G A21G C29U C30A U32C	≤ 0.5
U8G C49G A57U	≤ 0.5
U8G G68C	0.583
U8G A20G A37G G44A A65C	≤ 0.5
U8G U16A G18C C22G	≤ 0.5
U8G G12C C55A	≤ 0.5
U8G C24U C29G A45G C61U A65C G67A G68A	0.568
U8G A20U U53G C66G A70G	≤ 0.5

Variant	yeast fitness
U8G C22A C27U A40U	≤ 0.5
U8C U32G U47C C55G	≤ 0.5
U8G A43C G52A	0.847
U8G C34U A40C	0.591
U8C U59A	0.721
U8C U59G	0.901
U8G G12A G50C G52C C55U	0.618
U8G A14U G50A A57U G68C	≤ 0.5
U8G A14G U26A C62U	0.578
U8G A14G G18A U47A C55G	≤ 0.5
U8G C27A C31A C33G	≤ 0.5
U8G A37C U64A A70C	≤ 0.5
U8G C24A C30G A40G U47G	≤ 0.5
U8G G9A U19G U53C C60A	≤ 0.5
U8G C11G U32A A70C	0.599
U8G A65C	0.733
U8G C33A C49U C66U	0.609
U8G C33A C49U C66G	≤ 0.5
U8G C22U	0.632
U8G U19A C22A C66U	≤ 0.5
U8G G17A A20C C22G C29G C34G	0.549
U8G A43U C49U C55U	≤ 0.5
U8G G10C A20G G63A	≤ 0.5
U8G C22U A69U	0.731

Variant	yeast fitness
U8G G9U C30A C55U	≤ 0.5
U8G U13G A37U G63C	≤ 0.5
U8G A21G C27A U35A C62A A65C G67A	≤ 0.5
U8G A14U G50A	≤ 0.5
U8G A37G C55U	≤ 0.5
U8G U13A A43G U53A	0.58
U8G A57G C60A	≤ 0.5
U8G G12A A20G	≤ 0.5
U8G A45U	0.648
U8G U13A C30U G39C C55G	0.526
U8G C22U C62U	0.529
U8G G25C A36G G48A	≤ 0.5
U8G C29G G38C G44A	0.803
U8G C46G	0.593
U8G C11A C27U A37G G39C C49G	≤ 0.5
U8G C22G G25A G63C	≤ 0.5
U8G G18C A37G A40G G63C	0.506
U8G G52C G67A	≤ 0.5
U8G G10A C60U	0.585
U8G A36C U53C A69G	≤ 0.5
U8G G18C C22U C29U C46A C55G	0.574
U8G A36U	0.515
U8G C11G U32A C55U G67C	≤ 0.5
U8G C27U G44C U47A C60U	≤ 0.5

Variant	yeast fitness
U8G A42G	0.58
U8G U26C	0.592
U8G U26A	0.605
U8G A20C U35C C49A C62A	≤ 0.5
U8G C11U C24U A37U C66A	≤ 0.5
U8G C29U C31U U54G A65U G67A	≤ 0.5
U8G C11G U32A G67C	≤ 0.5
U8G C24G G41A C49U	≤ 0.5
U8G U19C C46A	0.853
U8G A21U C27G A57G	≤ 0.5
U8G C46G A57U	≤ 0.5
U8C U54C	0.915
U8G A42G A57G	≤ 0.5
U8G A36C A45U C49U	≤ 0.5
U8G A70C	0.633
U8G C30G C33G C61A A69U	≤ 0.5
U8G A20U C62A	0.624
U8G A37C G52C	0.627
U8G G39C U59G C66U	≤ 0.5
U8G C22U G51C G58A	≤ 0.5
U8G A43U	0.66
U8G C22U A43G	≤ 0.5
U8G C49U G51A A65U	≤ 0.5
U8G G52A A70U	≤ 0.5

Variant	yeast fitness
U8G G50C U64G	0.56
U8G C61A	0.562
U8G C31U C33G U47A G50U	0.608
U8G C34A	≤ 0.5
U8G C11A C30U A57U	0.613
U8G A21C U64A	0.516
U8G G38A G67A A69U	≤ 0.5
U8G U26A G67C	≤ 0.5
U8G C30U C31G G39A A45U G52A	0.567
U8G G25C A36G G48A C60A	≤ 0.5
U8C U59A C66A	≤ 0.5
U8G C22U U26A G52A	≤ 0.5
U8G C24A U35G C46G U53C U54G	≤ 0.5
U8G A21C C24U C33A	≤ 0.5
U8G G38C G39C A40G G44A C46G G52A	≤ 0.5
U8G C24G	0.537
U8C U53A U64C	≤ 0.5
U8G G38C G67U	0.529
U8G C24G G41A C49G C60A C62G A70C	≤ 0.5
U8G A21U C27G C49U	0.687
U8G U16C	0.6
U8G G9U C30A	≤ 0.5
U8G A20C A43U G67A	≤ 0.5
